Assay: Toxicity liver stage against HepG2, at 10uM
Format: cell-based
Parameters: test concentration 10 uM, cell line HepG2-A16-CD81EGFP
Settings: human, HepG2-A16-CD81EGFP cells; read-out: INHIBITION
Method in brief: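 Uninfected HepG2-A16-CD81EGFP cells, 3 × 10^3 per well, 1536-well, plated on prespotted compound at 10 μM final, parasite-free screening media added to match infected plates; puromycin 10 μM positive, DMSO 0.5% negative; run in parallel with 48 h PbLuc assay at 37 °C, 5% CO2; viability by CellTiter-Glo luminescence, normalized to controls.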

Structure (SMILES)	cytotoxicity at 10 µM [%]
c1cc(CN2CCc3ncc(CN4CCCCC4)n3CC2)cs1	-5.21
OCC1CCCCN1CCCNCc1cc(O)c2cc(F)ccc2n1 (stereo unspecified)	-39.2
Cc1cc(CC(C)NC2CCN(CC(C)C)CC2)[nH]n1 (stereo unspecified)	-8.32
COC(=O)c1ccc(CNCc2cn(C)nc2C)cc1	-8.55
O=C(Nc1cnccn1)[C@H]1COC[C@H]2CN(C3CCCC3)C[C@H]21	-20.4
CCCc1nnc(SCc2cc(=O)n3c4c(sc3n2)CCCC4)[nH]1	-1.05
CC(=O)N(Cc1ncc(C)o1)C1CCN(Cc2cnc(C)s2)C1 (stereo unspecified)	5.42
Cc1cc(S(=O)(=O)NCC(C)(C)N)c(F)cc1F	3.8
Cc1nc(NC(=O)N2CCCC(N(C)C)C2)nn1C (stereo unspecified)	-9.4
O=C(c1ccc2c(c1)OCO2)N1CCCSCC1CN1CCCC1 (stereo unspecified)	6.95
COc1cc(N2CCC3(CC2)CNC(=O)CO3)ncn1	2.57
Cc1cccc(C(C(=O)N(C)CCc2cn[nH]c2)N(C)C)c1 (stereo unspecified)	-8.06
Cc1cc2ncn(C(=O)N3CCCCC3)c2cc1C	10.3
CC(C)c1nnc2n1CCN(Cc1nc3c(F)cccc3[nH]1)C2	-9.14
COc1cc2c(nn1)CCN(Cc1noc(CC(C)C)n1)C2	-1.02
Cc1ncsc1C(=O)NCCNC(=O)c1cccs1	-8.83
O=C(O)c1ccccc1-n1cnc(CN2CCCc3ccccc32)c1	6.58
CN1CC(=O)N(c2ccsc2)CC12CCN(C(=O)Nc1ccccc1)C2 (stereo unspecified)	-78.7
COc1ccnc(N2CCN(C(=O)c3csc(C(C)C)n3)CC2)n1	-1.82
Fc1ccc(C2(NCc3noc(C4CC4)n3)CCC2)cc1	-0.304
Cc1cncc(C2CCCN(Cc3ccncc3)C2)n1 (stereo unspecified)	-9.8
CC1(C)CCC(CC(=O)O)c2ccccc21 (stereo unspecified)	2.93
Cc1nnc2n1CCN(C(=O)CN1C(=O)CCOc3ccccc31)C2	4.48

Structure (SMILES)	cytotoxicity at 10 µM [%]
O=C(NC1CCC1)[C@H]1CCS(=O)(=O)[C@@H]2CN(CCc3ccccc3)C[C@H]12	-3.06
Cc1c[nH]c(CN2CCOC(c3ccc(F)cc3)C2)c(C)c1=O (stereo unspecified)	-1.82
COC(C)c1cccc(NC(=O)N(CCC#N)Cc2ccccn2)c1 (stereo unspecified)	13.1
CC(C)c1nnc2n1CCN(c1nc3ccccc3o1)C2	4.12
CCn1cc(CN2CCCN(C(=O)c3sccc3OC)CC2)cn1	-5.68
COc1ccc(C(=O)NS(=O)(=O)c2cncc(Br)c2)c(OC)c1	-0.402
NS(=O)(=O)CCNC(=O)C1(c2ccccc2)CC1	-0.18
Cn1ccnc1CN1CCOC(C)(C(=O)N2CCOCC2)C1 (stereo unspecified)	1.27
Cc1cc(C)c(CNc2ncnc3ccsc23)c(=O)[nH]1	15.9
O=C1CC(c2ccc(O)cc2)c2sc(C(=O)O)c(-c3ccccc3)c2N1 (stereo unspecified)	-0.472
O=C(C1CCOCC1)N1CCO[C@H]2[C@H](OCc3ccncc3)CC[C@@H]21	-2.53
Cc1ccc(C(=O)O)cc1CNC(=O)CN1CC[C@](C)(O)C(C)(C)C1	-4.18
O=S(=O)(NCCc1ccccc1F)N1CCOCC1	-1.7
COCCN1C[C@@H]2[C@@H](OC)CCN(Cc3ccncc3)[C@@H]2C1	5.16
COc1ccc(C(=O)Nc2c(C(=O)N(C)C)nn(C)c2C)cc1	6.03
CS(=O)(=O)NC1CCCN(C(=O)NCc2cccnc2)C1 (stereo unspecified)	1.59
Cc1nc(COC[C@@H]2CC[C@H]3[C@H](CCN3C(=O)C3CC3)O2)cs1	-73.9
CNC(=O)C1Cn2ccnc2C2(CCN(Cc3cccc(C)n3)CC2)O1 (stereo unspecified)	7.67
Cn1cccc1-c1cc(C(=O)N2CCCC2c2nccs2)[nH]n1 (stereo unspecified)	3.78
CC(=O)N1N=C(c2cccs2)OC1C(=O)NCc1ccc(C)o1 (stereo unspecified)	-4.67
Cc1cc(C(=O)NCCC2CN(C)CCO2)c2cccc(C)c2n1 (stereo unspecified)	-2.94
CC(C)c1cc(C(=O)N[C@@H]2CC[C@@H](Oc3ccccc3)[C@@H]2O)on1	2.27
CC(C)=CCN1CCN(Cc2nccn2C)C(C)C1 (stereo unspecified)	-14.4

Structure (SMILES)	cytotoxicity at 10 µM [%]
Cc1noc(CN(Cc2ccc3c(c2)OCCO3)Cc2ccco2)n1	-10.8
CCc1ccc(NC(=O)C2CCN(C(=O)COC)CC2)cc1	0.929
O=C(O)c1c(-c2ccncc2)ncc2c1CCN(C1CCOC1)C2 (stereo unspecified)	15
O=C(NCCc1cc2nc(-c3ccncc3)ccn2n1)C1CCOCC1	4.59
Cn1nc(CN2CCCCC2)c2c1CN(C(=O)Nc1cccc(F)c1)C2	5.68
O=C(C1CC1)N1CCCN(c2ncnc3c2CCNCC3)CC1	5.52
CSc1nc2ccsc2c(=O)n1CC(=O)NC1CCCC1	0.297
Nc1ccc(CC2COc3ccccc3C2)cn1 (stereo unspecified)	0.541
CCC1CN(C(=O)c2ncccc2O)CCC(=O)N1Cc1ccccc1 (stereo unspecified)	3.2
Cn1c(C(N)=O)cc2c1CN(C(=O)C1CC(=O)N(C(C)(C)C)C1)CC2 (stereo unspecified)	-49.6
Clc1ccc(N2CCC(C3CCN(Cc4cccnc4)CC3)C2)nc1 (stereo unspecified)	13.5
COc1ccccc1C(=O)Nc1c(F)c(C(=O)N2CCCC2)nn1C	5.83
O=C(CCCN1CCCCC1)NC(C(=O)O)c1cccc(F)c1 (stereo unspecified)	1.91
Cc1nc(-n2cnnc2)ccc1-c1cccc2c1CCNC2	12.2
O=C(NC1CC1)c1cc(Cl)ccc1-n1cnnn1	3.73
Cc1csc(C(C)(C)NCC(=O)N2CCCC(C(N)=O)C2)n1 (stereo unspecified)	5.73
COc1ccc2c(c1)nc1n2[C@@H](CNCc2nccs2)COC1	-1.57
COCCCNC(=O)Nc1cc(-c2ccccc2C)nn1CCO	-0.267
COc1ccc2nnc(CCCC(=O)NCCc3ccccc3)n2n1	-5.11
COCC(=O)N1Cc2nc3c(C)c(-c4cccs4)nn3c(O)c2C1	-4.81
Nc1ncc(-c2ccc(C(F)(F)F)cc2)c(C2CCCNC2)n1 (stereo unspecified)	27.1
CC(C)c1ccsc1C(=O)N1CCCN(Cc2cscn2)CC1	4.07
N#Cc1ccc(NCc2cccc(COC3CCOCC3)c2)nc1	32.4

Structure (SMILES)	cytotoxicity at 10 µM [%]
Cn1cc(C#N)c(=O)n(CC(O)c2ccccc2F)c1=O (stereo unspecified)	-11
COC(=O)c1ncccc1N1CCN(C(=O)CN2CCOCC2)CC1	16.7
CC(Nc1cnn(C)c(=O)c1Cl)c1ccc(F)cc1 (stereo unspecified)	20.7
CCC(C)Oc1cc(C(=O)Nc2nccs2)ccn1 (stereo unspecified)	-6.19
Cc1nc(NCc2cccnc2)cc(C2COCCN2)n1 (stereo unspecified)	3.78
Cc1noc([C@H]2C[C@@H]3CCN(CC4CC4)C[C@H]3O2)n1	-7.23
COCCC(=O)N1CC[C@@H]2O[C@@H](C)C[C@H]2C1	-2.78
COc1ccc(CC(=O)N2CCN(Cc3ccco3)C[C@H]2C)cc1OC	1.02
CCOc1cc(CNCCCn2ccnc2)cc(Cl)c1OC	-5.21
CCCOC1CCCN(C(=O)c2ccc(S(N)(=O)=O)cc2)C1 (stereo unspecified)	-13.6
COc1ccc(C(=O)N2CCC(Nc3cccnn3)CC2)cn1	4.07
OCCC1CN(c2ncnc3[nH]cnc23)CCN1Cc1cccs1 (stereo unspecified)	12.8
CN(C)CC(=O)N1CCC2(CCc3cc(-c4cccnc4)ccc32)CC1	4.01
Cn1ncnc1NCc1ccc(F)cc1	0.361
Cc1noc(C)c1CN1CCc2ncc(CN(C)C)n2CC1	8.46
O=C1NC2(CCNCC2)CC1c1ccncc1 (stereo unspecified)	-60.7
Cc1cnn(CCC(=O)NS(=O)(=O)N2CCCc3ccccc32)c1	9.73
CCc1cc(CN(C)C(=O)CN2CC3(CCNCC3)OC2=O)on1	0.394
CN1CCS(=O)(=O)[C@@H]2CCN(C(=O)c3ccccc3)CC[C@@H]21	-127
CCn1nc2c(cc1=O)CN(CC(=O)Nc1cc(C(C)C)no1)CC2	-5.46
COc1ccccc1C(=O)Nc1nc2c(s1)CN(S(=O)(=O)C1CC1)CC2	-11.7
CCNC(=O)[C@@H]1C[C@H](N)CN1Cc1ccc2cccc(Cl)c2n1	5.91
CCOC(=O)CCCNC(=O)CN1CCN(c2ncccn2)CC1	-13.3

Structure (SMILES)	cytotoxicity at 10 µM [%]
Cc1nnc(CN(C)C2CCN(CCc3cccs3)C2)n1C (stereo unspecified)	-3.67
O=C(NCc1nnc2n1C(C(=O)NC1CC1)CC2)c1ccc(Cl)cc1Cl (stereo unspecified)	5.06
CN1CCc2c(C#N)c(NCc3cccnc3)n3cnnc3c2C1	11.2
CNC(=O)CS(=O)(=O)Cc1ccc(OC)c(F)c1	-6.7
Cc1noc(C)c1CN1CCN(CC2CC2)c2ncccc2C1	5.56
CNC(=O)NC(=O)CNC(CC(F)(F)F)c1ccc(F)cc1 (stereo unspecified)	7.69
CC(C)N[C@@H]1CO[C@H](CNC(=O)Nc2ccccc2)[C@H]1O	1.53
Fc1cnccc1CN1CCC2(CCNCC2)C1	-123
CN(C)C(=O)N1CCC2(CC(=O)N(c3ccc4c(c3)OCO4)C2)C1 (stereo unspecified)	8.04
CCN1CCN2CCCN(S(=O)(=O)c3ccc(S(C)(=O)=O)cc3)C2C1=O (stereo unspecified)	5.36
O=C1NCCCCC1Sc1ccccc1F (stereo unspecified)	9.43
CN(C)CCN1CCO[C@H]2CN(C(=O)N(C)C)C[C@H]21	0.657
CC(C)n1c(=O)c2sccc2n(CC(=O)Nc2cccc(Cl)c2)c1=O	8.93
OC1CCN(Cc2c(-c3ccco3)[nH]c3ncccc23)CC1	-1.58
CCSCCC(=O)Nc1ncn(CC(=O)NCc2ccccc2)n1	20
CNC(=O)CCc1cccc(C2CCCN(c3cc(C)ncn3)C2)n1 (stereo unspecified)	1.58
Fc1ccccc1CN1C[C@@H]2OCCN(c3ncccn3)[C@@H]2C1	-74
Cc1[nH]ncc1C(=O)N1CCOC(c2cccs2)C1 (stereo unspecified)	8.8
CC(=O)Nc1ccc(CN2CCOC2=O)cc1	-6.24
